Consider 14 molecules from ChEMBL document CHEMBL1926543, “Unprecedented synthesis, in vitro and in vivo anti-cancer evaluation of novel triazolonaphthalimide derivatives” (Eur J Med Chem, 2012).

Data set [1] has as its system HCT-116. In words: Cytotoxicity against human HCT116 cells after 72 hrs by MTT assay. Type of data set: functional, cell-based. The note with it: HCT-116, 72 h. The gist of the method: (§1)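 Cells seeded at 3.5 × 10⁴ cells/mL and pre-incubated 24 h at 37 °C, 5% CO₂; compounds diluted in DMSO and added for a further 72 h, with DMSO (final 0.5%) as control. Surviving cells measured by MTT, OD read at 492/620 nm; IC50 as mean of triplicate experiments.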

Data set [2] has as its system PC-3. In words: Cytotoxicity against human PC3 cells after 72 hrs by MTT assay. The format is functional, cell-based. Conditions: PC-3, 72 h. The gist of the method: as §1
A short description of data set [3]: Cytotoxicity against human U87MG cells after 72 hrs by MTT assay. Type of data set: functional, cell-based, U-87MG ATCC. Conditions: U-87 MG. The gist of the method:
as §1

The subject of data set [4] is HepG2. Kind of data set: Cytotoxicity against human HepG2 after 72 hrs by MTT assay. Type of data set: functional, cell-based. The note with it: HepG2, 72 h. The gist of the method: as §1
Data set [5] concerns SK-OV-3. Kind of data set: Cytotoxicity against human SKOV3 cells after 72 hrs by MTT assay. Conditions: SK-OV-3, 72 h. The format is functional, cell-based. The gist of the method:
as §1

Data set [6] in a line: Cytotoxicity against human L02 cells after 72 hrs by MTT assay. Type of data set: cell-based. The note with it: L02, 72 h. The gist of the method: as §1
Data set [7] can be described thus: Cytotoxicity against human HK2 cells after 72 hrs by MTT assay. The format is cell-based. The note with it: HK-2, 72 h. The gist of the method: as §1
For data set [8], the system named is CCRF S-180. In words: Antitumor activity against mouse S180 cells xenografted in ip dosed ICR mouse assessed as tumor growth suppression administered qd for 7 days measured on day 8. Type of data set: functional, organism-based. The gist of the method: (§2)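 S-180 sarcoma cells implanted in ICR mice (2.5 × 10⁶ or 3 × 10⁶ cells/animal, depending on batch); ten animals per group, allocated by body weight. Dosed intraperitoneally once daily for seven consecutive days in 0.9% physiological saline; saline-only model group and amonafide 30 mg/kg positive control. Body weights recorded every two days; tumours excised and weighed 24 h after last injection; suppression relative to control group.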

Data set [9] deals with CCRF S-180. In words: Antitumor activity against mouse S180 cells xenografted in ICR mouse assessed as tumor growth suppression at 30 mg/kg, ip qd for 7 days measured on day 8 relative to control. Type of data set: functional. Conditions: route intraperitoneal. The gist of the method: as §2
Data set [10] relates to CCRF S-180. Kind of data set: Antitumor activity against mouse S180 cells xenografted in ICR mouse assessed as tumor growth suppression at 45 mg/kg, ip qd for 7 days measured on day 8 relative to control. The note with it: route intraperitoneal. Type of data set: functional. The gist of the method:
as §2

The test system of data set [11] is CCRF S-180. Kind of data set: Antitumor activity against mouse S180 cells xenografted in ICR mouse assessed as tumor growth suppression at 60 mg/kg, ip qd for 7 days measured on day 8 relative to control. The note with it: route intraperitoneal. Type of data set: functional. The gist of the method:
as §2

Data set [12] has as its system CCRF S-180. In words: Antitumor activity against mouse S180 cells xenografted in ICR mouse assessed as tumor growth suppression at 7.5 mg/kg, ip qd for 7 days measured on day 8. Type of data set: functional. Conditions: route intraperitoneal. The gist of the method: as §2
Data set [13] deals with Mus musculus. In words: Toxicity in mouse S180 cells xenografted ICR mouse assessed as mortality at 15 to 30 mg/kg, ip qd for 7 days. The note with it: in vivo, 168 h. Type of data set: organism-based, CCRF S-180. More on the design: dose 15-30 mg/kg, route intraperitoneal. The gist of the method:
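S-180 sarcoma cells implanted into ICR mice (3 × 10⁶ cells/animal for this batch), ten animals per group allocated by weight. Drug dissolved in 0.9% saline (stock 0.75–3 mg/mL) and given intraperitoneally once daily for seven consecutive days at 7.5, 15 or 30 mg/kg; saline-only model group. Body weight recorded every two days; tumors excised and weighed 24 h after last injection.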

Molecules are shown by their SMILES. Bounds are passed on as bounds.

In the case of `CN(C)CCN1C(=O)c2cccc3c2c(cc2nnn(CCN(C)C)c23)C1=O`, the IC50 stood at 190 nM in data set [1]; 730 nM in [2]; 130 nM in [3]; 170 nM in data set [4]; 350 nM in data set [5].

As to `CCCCn1nnc2cc3c4c(cccc4c21)C(=O)N(CCN(C)C)C3=O`, the IC50 came to 1820 nM in data set [1]; 4770 nM in data set [2]; 1460 nM in data set [3]; 1010 nM in data set [4]; 2550 nM in data set [5].

In the case of `CN(C)CCCN1C(=O)c2cccc3c2c(cc2nnn(CCCN(C)C)c23)C1=O`, the IC50 in data set [1] amounted to 350 nM; in data set [2], 1200 nM; in data set [3] it was 300 nM; in data set [4], 290 nM; in data set [5], 460 nM.

For `CN(C)CCN1C(=O)c2cccc3cc(Nc4ccc([N+](=O)[O-])cc4)cc(c23)C1=O`, the IC50 in data set [1] is 620 nM; in [2], 410 nM; in data set [3], 620 nM; in [4] it was 410 nM; in data set [5], 1320 nM.

Take `CN(C)CCCN1C(=O)c2cccc3c2c(cc2nnn(CCN(C)C)c23)C1=O`: the IC50 amounted to 390 nM in data set [1]; 3280 nM in data set [2]; 370 nM in data set [3]; 780 nM in data set [4]; 640 nM in [5].

Take `CN(C)CCCn1nnc2cc3c4c(cccc4c21)C(=O)N(CCN(C)C)C3=O`: the IC50 in [1] was 150 nM; in [2] it was 710 nM; in [3] it was 140 nM; in data set [4], 180 nM; in data set [5] it was 400 nM.

On to `CN(C)CCCN1C(=O)c2cccc3c2c(cc2nnn(CCO)c23)C1=O`, for which the concentration for half-maximal inhibition (IC50) in data set [1] worked out at 7730 nM; in [2], 25000 nM; in data set [3], 4310 nM; in data set [4] it was 5210 nM; in data set [5], 9640 nM.

Turning to `Cn1nnc2cc3c4c(cccc4c21)C(=O)N(CC[N+](C)(C)[O-])C3=O`, the concentration for half-maximal inhibition (IC50) in data set [1] is > 10000 nM; in data set [2], > 10000 nM; in data set [3] it was > 10000 nM; in data set [4] it was > 10000 nM; in [5], > 10000 nM; in data set [6], 142000 nM. This molecule also registered a 50% inhibitory concentration (IC50) in [7] of 108000 nM. In addition, the Activity result in data set [8] is “Dose-dependent effect”; in data set [9], 4.83%; in [10] it was 46.18%; in data set [11], 62.74%.

Take `CN(C)CCN1C(=O)c2cccc3c2c(cc2nnn(CCO)c23)C1=O`: the IC50 in data set [1] stood at 1420 nM; in [2], 4290 nM; in data set [3], 1220 nM; in [4] it was 1070 nM; in [5], 2530 nM.

For `CN(C)CCCN1C(=O)c2cccc3c2c(cc2nnn(C)c23)C1=O`, the IC50 in data set [1] amounted to 1350 nM; in data set [2], 3210 nM; in [3], 1140 nM; in [4], 970 nM; in data set [5] it was 2000 nM.

As for `CCCCn1nnc2cc3c4c(cccc4c21)C(=O)N(CCCN(C)C)C3=O`, the 50% inhibitory concentration (IC50) in data set [1] is 6340 nM; in data set [2], 15500 nM; in data set [3] it was 6320 nM; in data set [4], 5770 nM; in [5], 8930 nM.

As for `COc1ccc(Nc2cc3c4c(cccc4c2)C(=O)N(CCN(C)C)C3=O)cc1`, the IC50 in data set [1] was found to be 1240 nM; in data set [2] it was 1620 nM; in data set [3] it was 2520 nM; in [4], 900 nM; in data set [5], 2340 nM.

Consider `CN(C)CCN1C(=O)c2cccc3c2c(cc2nnn(C)c23)C1=O`, for which the 50% inhibitory concentration (IC50) in [1] worked out at 650 nM; in [2], 1580 nM; in [3], 450 nM; in data set [4] it was 680 nM; in data set [5], 1170 nM; in data set [6] it was 1770 nM. For the same molecule, the IC50 in data set [7] is 990 nM. The Activity was 26.25% in [12] and “Toxic” in [13].

With `CN(C)CCN1C(=O)c2cccc3cc(N)cc(c23)C1=O` [AMONAFIDE], the IC50 amounted to 4550 nM in data set [1]; 8050 nM in data set [2]; 2800 nM in data set [3]; 1410 nM in [4]; 8830 nM in data set [5].
